{"data": "Published values from different studies", "INSR": "Insulin receptor (INSR, Homo sapiens, UniProt P06213)", "note": "Lines come from different studies, so protocols differ."}
{"Structure (SMILES)": "CN1CC(Oc2cnc(C#N)cc2-c2ccn3nc(NC(=O)C4CC4)cc3c2)C1", "target": "Insulin receptor, phosphorylated (INSR, Homo sapiens, UniProt P06213)", "observed": "enzyme activity", "mode": "inhibitor", "concentration": "1 µM", "measurement": "inhibition", "value": "1%"}
{"Structure (SMILES)": "COc1cc2ncnc(Nc3ccc(Oc4ccccc4)c(C)c3C)c2cc1OC", "target": "INSR", "observed": "enzyme activity", "mode": "inhibitor", "concentration": "1 µM", "measurement": "inhibition", "value": "5%"}
{"Structure (SMILES)": "O=C1Nc2ccc(Cl)cc2C1=Cc1cc(Cl)c(O)c(Cl)c1", "target": "INSR", "observed": "cell-free assay", "concentration": "0.5 µM", "measurement": "remaining signal", "value": "99.2%"}
{"Structure (SMILES)": "CN(C)C1CCN(CC#Cc2nn(C3CCCC3)c3nc(NCc4ccccc4)ncc23)C1 (stereo not drawn)", "target": "INSR", "observed": "enzyme activity", "mode": "inhibitor", "method": "FRET", "concentration": "1 µM", "measurement": "inhibition", "value": "8%"}
{"Structure (SMILES)": "COc1cc2c(Nc3ccc(Br)cc3F)ncnc2cc1OCC1CCN(C)CC1", "target": "INSR", "observed": "cell-free assay", "concentration": "0.5 µM", "measurement": "remaining signal", "value": "102%"}
{"Structure (SMILES)": "CNC(=O)c1ccccc1Nc1cc(Nc2ccc(N3CCOCC3)cc2OC)ncc1C(F)(F)F", "target": "INSR", "observed": "enzyme activity", "mode": "inhibitor", "concentration": "1 µM", "measurement": "inhibition", "value": "> 50%"}
{"Structure (SMILES)": "CCCS(=O)(=O)Nc1ccc(F)c(C(=O)c2c[nH]c3ncc(-c4ccc(Cl)cc4)cc23)c1F", "target": "INSR", "observed": "enzyme activity", "mode": "inhibitor", "concentration": "1 µM", "measurement": "inhibition", "value": "< 10%"}
{"Structure (SMILES)": "Cc1ccc(C(=O)Nc2ccc(CN3CCN(C)CC3)c(C(F)(F)F)c2)cc1C#Cc1cnc2cccnn12", "target": "INSR", "observed": "cell-free assay", "concentration": "23.5 nM", "measurement": "remaining signal", "value": "85%"}
{"Structure (SMILES)": "N#CC1(c2ccccn2)CCN(Cc2cc(C(=O)N3CCCC3)c(=O)n3ccccc23)CC1", "target": "INSR", "observed": "cell-free assay", "method": "competition with immobilised ligand", "concentration": "1 µM", "measurement": "remaining binding", "value": "88%"}
{"Structure (SMILES)": "CSc1nc(C)c(-c2ccnc(Nc3ccc(N4CCOCC4)cc3)c2)[nH]1", "target": "INSR", "observed": "cell-free assay", "mode": "inhibitor", "concentration": "10 µM", "measurement": "inhibition", "value": "-1.8%"}
{"Structure (SMILES)": "Cc1ccc(C(=O)NCc2ccsc2)cc1C#Cc1cn(C(C)C)c2ncnc(N)c12", "target": "INSR", "observed": "enzyme activity", "mode": "inhibitor", "concentration": "1 µM", "measurement": "activity vs control", "value": "82%"}
{"Structure (SMILES)": "CN(c1ncccc1CNc1nc(Nc2ccc3c(c2)CC(=O)N3)ncc1C(F)(F)F)S(C)(=O)=O", "target": "INSR", "observed": "enzyme activity", "mode": "inhibitor", "concentration": "1 µM", "measurement": "inhibition", "value": "57.2%"}
{"Structure (SMILES)": "O=C(NC[C@@H]1[C@H]2CN(C(=O)OCc3cc(C(F)(F)F)cc(C(F)(F)F)c3)C[C@@H]12)c1ccc2[nH]nnc2c1", "target": "INSR", "observed": "cell-free assay", "method": "competition with immobilised ligand", "concentration": "1 µM", "measurement": "remaining binding", "value": "83%"}
{"Structure (SMILES)": "Cc1ccc(Nc2nccc(N(C)c3ccc4c(C)n(C)nc4c3)n2)cc1S(N)(=O)=O", "target": "INSR", "observed": "enzyme activity", "mode": "inhibitor", "concentration": "0.3 µM", "measurement": "inhibition", "value": "6%"}
{"Structure (SMILES)": "O=C(NCc1ncc(C(F)(F)F)cc1Cl)c1ccc2c(c1)C1(CCS(=O)(=O)CC1)[C@@H](C1CC1)N2S(=O)(=O)c1ccc(F)cc1", "target": "INSR", "observed": "cell-free assay", "method": "competition with immobilised ligand", "concentration": "1 µM", "measurement": "remaining binding", "value": "100%"}
{"Structure (SMILES)": "Cc1cc(NC(=O)c2cccc3cc(-c4cccc5[nH]nc(N)c45)ccc23)ccc1F", "target": "INSR", "observed": "enzyme activity", "mode": "inhibitor", "concentration": "0.1 µM", "measurement": "activity vs control", "value": "107%"}
{"Structure (SMILES)": "C[C@@H]1CN(c2cc(-c3nn(C)c4ccc(OC5(C)CC5)cc34)ncn2)C[C@H](C)O1", "target": "INSR", "observed": "cell-free assay", "method": "competition with immobilised ligand", "concentration": "1 µM", "measurement": "remaining binding", "value": "100%"}
{"Structure (SMILES)": "CNCc1ccc(-c2cc(-c3nc(-c4ccc(S(=O)(=O)C(C)C)cc4)cnc3N)on2)cc1", "target": "INSR", "observed": "enzyme activity", "mode": "inhibitor", "concentration": "0.4 µM", "measurement": "inhibition", "value": "0%"}
{"Structure (SMILES)": "C[C@H](NC(=O)c1cnc2n1[C@](C)(Cc1ccc(C#N)cc1)C(=O)N2c1cc(Cl)c(F)c(Cl)c1)C(=O)NC1(c2ccccn2)CC1", "target": "INSR", "observed": "cell-free assay", "method": "competition with immobilised ligand", "concentration": "1 µM", "measurement": "remaining binding", "value": "100%"}
{"Structure (SMILES)": "CNC(=O)c1cc(Oc2ccc(NC(=O)Nc3ccc(Cl)c(C(F)(F)F)c3)cc2)ccn1", "target": "INSR", "observed": "enzyme activity", "mode": "inhibitor", "concentration": "0.3 µM", "measurement": "inhibition", "value": "3%"}
{"Structure (SMILES)": "CO[C@@H](C)c1c(Nc2ccc([C@H](N(C)C(=O)C3CCS(=O)(=O)CC3)C(F)(F)F)cc2)cnc2cc(Cl)nn12", "target": "INSR", "observed": "cell-free assay", "method": "competition with immobilised ligand", "concentration": "1 µM", "measurement": "remaining binding", "value": "87%"}
{"Structure (SMILES)": "CNc1cccc2cc(C(=O)Nc3ccc(C(=O)O)cc3)c(=O)[nH]c12", "target": "INSR", "observed": "enzyme activity", "mode": "inhibitor", "concentration": "10 µM", "measurement": "inhibition", "value": "5.2%"}
{"Structure (SMILES)": "Cc1nc(C2CCN(C(=O)c3ccc(OC(F)(F)F)cc3N)CC2)c2ncc(N3CCN(C)CC3)cc2n1", "target": "INSR", "observed": "cell-free assay", "method": "competition with immobilised ligand", "concentration": "1 µM", "measurement": "remaining binding", "value": "93%"}
{"Structure (SMILES)": "CS(=O)(=O)Nc1cccc(-c2csc(NC(=O)CSc3nc4nccnc4c(=O)n3CCc3ccccc3)n2)c1", "target": "INSR", "observed": "enzyme activity", "mode": "inhibitor", "concentration": "10 µM", "measurement": "inhibition", "value": "1%"}
